Ends that are not written are not given here.
Assays:
yeast Hsp90 M705V = assay: ITC of TPR-domain proteins with yeast Hsp90 M705V; type: binding; conditions: 300 μM Tah1 injected into 30 μM yeast Hsp90 M705V, 4 °C, pH 8.0
In short: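 ITC: mouse CHIP or yeast Tah1 (His tags cleaved) at 300 µM was titrated as 9–11 injections of 27 µl into 30 µM yeast Hsp90 M705V. Runs were at 30 °C for CHIP and 4 °C for Tah1, in 20 mM Tris/HCl pH 8.0, 1 mM EDTA, 5 mM NaCl. Data were corrected for separately measured heat of dilution and fitted by nonlinear least squares for stoichiometry, binding constant and enthalpy.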

Tah1 [1] = molecular target: T1, Tah1 (Saccharomyces cerevisiae, UniProt P25638); assay: Sedimentation equilibrium analytical ultracentrifugation of Tah1; type: physicochemical, S. cerevisiae; conditions: for Kd: 20 °C, pH 7.5
T1 sequence (P25638 1-111): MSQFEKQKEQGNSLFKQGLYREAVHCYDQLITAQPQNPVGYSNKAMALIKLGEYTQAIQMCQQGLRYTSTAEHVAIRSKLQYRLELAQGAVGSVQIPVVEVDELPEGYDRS
In short: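 Tag-cleaved Tah1 was dialysed into 20 mM Tris/HCl pH 7.5, 1 mM EDTA, 5 mM NaCl. Sedimentation equilibrium was run at 20 °C, loading 7.0 and 0.5 mg·ml−1 (547 and 39 µM), with a 12 mm path. Initial scans at 726 g checked for aggregates, followed by 39030 g, scanning hourly until unchanged (24 h). Data were fitted by INVEQ, Mfit and NONLIN, and Ka was reciprocated to Kd. Reversible versus irreversible dimer was judged by comparing the two loadings.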

Tah1 [2] = molecular target: T1, Tah1; assay: ITC of peptides injected into Tah1; type: binding, S. cerevisiae

Tah1: TPR-containing protein associated with Hsp90, S. cerevisiae, 111 amino acid residues, Hsp90-interacting co-chaperone
Kd (yeast Hsp90 M705V): 13 ± 1.7 µM | dimeric species present (Tah1 [1]; estimated from INVEQ fit, sedimentation equilibrium): approx. 19% | Kd (Tah1 [1]; read-out: Kd by INVEQ, Tah1 0.5 mg·ml−1 (39 μM), monomer-dimer): 510 µM | Kd (Tah1 [1]; read-out: Kd′ by NONLIN′, Tah1 0.5 mg·ml−1 (39 μM)): 150 µM | Kd (Tah1 [1]; read-out: Kd′ by NONLIN′, Tah1 7.0 mg·ml−1 (547 μM)): 1800 µM

AEGPTMEEVD
Kd (Tah1 [2]): 4.2 ± 0.5 µM

PADTEVEEVD
Kd (Tah1 [2]): 9.8 ± 0.7 µM

PADTEAEEVD
Kd (Tah1 [2]): 3.3 ± 0.2 µM

AEGPTAEEVD
Kd (Tah1 [2]): 14.8 ± 0.7 µM

PADAAMEEVD
Kd (Tah1 [2]): 0.75 ± 0.04 µM
